In data set [1] the test system is Nucleic Acid. Kind of data set: Binding affinity to DNA minor-groove 5'-ACGCGT-3' sequence. It counts as nucleic-acid assay.
For data set [2], the system named is Nucleic Acid. Description: Binding affinity to 5'-ACGCGT-3' sequence in 125 bp 5'-[32P]-radiolabeled DNA at 0.05 uM after 30 mins by DNase1 footprinting analysis. It counts as nucleic-acid assay. A digest of the protocol: (§1)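 A 125 bp radiolabeled PCR fragment was incubated 30 min at room temperature with polyamide in 10 mM Tris, 10 mM NaCl, pH 7. DNase I (0.02 U, with Mg2+/Mn2+, pH 8.0) then cleaved for 3 min, stopped by freezing on dry ice. Products were resolved on a denaturing 10% polyacrylamide urea gel and read by autoradiography.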

The subject of data set [3] is Nucleic Acid. Kind of data set: Binding affinity to 5'-ACGCGT-3' DNA assessed as macroscopic binding constant K1 by surface plasmon resonance-biosensor method. It counts as nucleic-acid assay. The method in brief:
(§2)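 SPR biosensor at 25 °C. 5'-biotinylated DNA hairpins, about 400 RU, were captured on streptavidin chips, with one blank flow cell as reference. Running buffer was 0.01 M cacodylic acid pH 6.25, 0.1 M NaCl, 1 mM EDTA, 0.005% P20. Known polyamide concentrations were injected and fitted to one- or two-site models to give K1 and K2.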

The subject of data set [4] is Nucleic Acid. Kind of data set: Binding affinity to 5'-AAATTT-3' DNA assessed as macroscopic binding constant K1 by surface plasmon resonance-biosensor method. It counts as nucleic-acid assay. The method in brief: as §2
For data set [5], the system named is Nucleic Acid. Description: Binding affinity to 5'-AAATTT-3' DNA. The class given is nucleic-acid assay.
Data set [6] deals with Nucleic Acid. Description: Binding affinity to 5'-ACGCGT-3' sequence in 125 bp 5'-[32P]-radiolabeled DNA at 0.5 uM after 30 mins by DNase1 footprinting analysis. The class given is nucleic-acid assay. A digest of the protocol:
as §1

Data set [7] relates to Nucleic Acid. Description: Binding affinity to DNA minor-groove 5'-ACCGGT-3' sequence. The class given is nucleic-acid assay.
In data set [8] the test system is Nucleic Acid. Description: Binding affinity to 5'-AAATTT-3' DNA assessed as change in melting temperature at 1:3 of DNA/compound ratio by spectrophotometry. The class given is nucleic-acid assay. A digest of the protocol: (§3)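 UV thermal melt (Cary spectrophotometer) of each duplex, 1 µM DNA with 3 µM polyamide, in 10 mM phosphate buffer with 12.5 mM NaCl, 1 mM EDTA, pH 6.2. ΔTM is the melting temperature of the DNA–polyamide complex minus that of duplex DNA alone.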

Data set [9] relates to Nucleic Acid. Description: Binding affinity to 5'-ACGCGT-3' DNA assessed as change in melting temperature at 1:3 of DNA/compound ratio by spectrophotometry. It counts as nucleic-acid assay. The method in brief: as §3
Data set [10] has as its system Nucleic Acid. Description: Binding affinity to 5'-ACACTT-3' DNA assessed as change in melting temperature at 1:3 of DNA/compound ratio by spectrophotometry. The class given is nucleic-acid assay. A digest of the protocol: as §3
Data set [11] concerns Nucleic Acid. Description: Binding affinity to 5'-ACGCGT-3' DNA at 30:80 of DNA/compound ratio by isothermal titration calorimetry. It counts as nucleic-acid assay. The method in brief: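 ITC by the model-free method at 25 °C in 0.01 M cacodylic acid. Polyamide at 80 µM was injected into 30 µM DNA in 30 × 10 µL injections, every 300 s after a 300 s delay, up to a mole ratio of about 0.6:1. Integrated heats were corrected for nonspecific heats including dilution, and normalized ΔH was fitted linearly against mole ratio.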
In general terms: Isothermal titration calorimetry measures the heat released or taken up as one component is titrated into another.

Data set [12] concerns Nucleic Acid. Kind of data set: Binding affinity to 5'-ACCGGT-3' sequence in 125 bp 5'-[32P]-radiolabeled DNA at 100 uM after 30 mins by DNase1 footprinting analysis. It counts as nucleic-acid assay. A digest of the protocol: as §1
The subject of data set [13] is Nucleic Acid. Description: Binding affinity to DNA minor-groove 5'-ACGCGT-3' sequence at 9:500 of DNA/compound ratio by CD spectral analysis. The class given is nucleic-acid assay.
The subject of data set [14] is Nucleic Acid. Description: Binding affinity to 5'-AAGCTA-3' DNA by surface plasmon resonance-biosensor method. It counts as nucleic-acid assay. The method in brief:
as §2
A general note: Surface plasmon resonance follows binding to a sensor surface in real time, without labels.

The test system of data set [15] is Nucleic Acid. Description: Binding affinity to 5'-AGCGCT-3' sequence in 125 bp 5'-[32P]-radiolabeled DNA at 100 uM after 30 mins by DNase1 footprinting analysis. It counts as nucleic-acid assay. The method in brief:
as §1

Data set [16] concerns Nucleic Acid. Kind of data set: Binding affinity to 5'-ACGCGT-3' DNA at 9:500 of DNA/compound ratio by CD spectral analysis. It counts as nucleic-acid assay.
For data set [17], the system named is Nucleic Acid. Kind of data set: Binding affinity to 5'-AAGCTA-3' DNA assessed as macroscopic binding constant K2 by surface plasmon resonance-biosensor method. It counts as nucleic-acid assay. A digest of the protocol: as §2
Data set [18] relates to Nucleic Acid. Description: Binding affinity to 5'-ACGCGT-3' sequence in 125 bp 5'-[32P]-radiolabeled DNA at 20 uM after 30 mins by DNase1 footprinting analysis. The class given is nucleic-acid assay. The method in brief:
as §1

Data set [19] deals with Nucleic Acid. Kind of data set: Binding affinity to 5'-AAATTT-3' DNA by surface plasmon resonance-biosensor method. It counts as nucleic-acid assay. The method in brief:
as §2

The subject of data set [20] is Nucleic Acid. Kind of data set: Binding affinity to 5'-ACGCGT-3' DNA assessed as macroscopic binding constant K2 by surface plasmon resonance-biosensor method. It counts as nucleic-acid assay. A digest of the protocol: as §2
Data set [21] has as its system Nucleic Acid. Kind of data set: Binding affinity to 5'-AAGCTA-3' DNA assessed as macroscopic binding constant K1 by surface plasmon resonance-biosensor method. The class given is nucleic-acid assay. The method in brief: as §2
In data set [22] the test system is Nucleic Acid. Description: Binding affinity to 5'-ACGCGT-3' DNA by surface plasmon resonance-biosensor method. It counts as nucleic-acid assay. The method in brief: as §2
For data set [23], the system named is Nucleic Acid. Description: Binding affinity to 5'-ACACGT-3' sequence in 125 bp 5'-[32P]-radiolabeled DNA at 100 uM after 30 mins by DNase1 footprinting analysis. It counts as nucleic-acid assay. A digest of the protocol:
as §1

Data set [24] has as its system Nucleic Acid. Description: Binding affinity to 5'-AAATTT-3' DNA at 9:500 of DNA/compound ratio by CD spectral analysis. It counts as nucleic-acid assay.
The subject of data set [25] is Nucleic Acid. Kind of data set: Binding affinity to 5'-ACACTT-3' DNA at 9:500 of DNA/compound ratio by CD spectral analysis. It counts as nucleic-acid assay.
Data set [26] is described as follows: Solubility of the compound in water. The class given is physicochemical. As to conditions: buffer.

Each structure is given as a SMILES string. Activity calls are given as the source filed them. The rule behind the calls is not given here.

What is called ΔTm is the change in melting temperature against a reference sample. For the compound `CN(C)CCNC(=O)c1nc(NC(=O)c2cc(NC(=O)c3nc(NC=O)cn3C)cn2C)cn1C`, the K in the data set with Nucleic Acid [1] is 1.9 ×10⁸ /M; with Nucleic Acid [3], 1.9 ×10⁸ /M; with Nucleic Acid [4], 5.3 ×10⁴ /M; with Nucleic Acid [5] it was 5.3 ×10⁴ /M; in the data set with Nucleic Acid [7], 2.2 ×10⁵ /M. The outcome in the data set with Nucleic Acid [2] and in the data set with Nucleic Acid [6] was Active. The values for the ΔTm in the data set on Nucleic Acid [8] and with Nucleic Acid [9] were 1 °C and 9 °C, respectively.
`CN(C)CCNC(=O)c1nc(NC(=O)c2cc(NC(=O)c3nc(NC(=O)c4ccccc4)cn3C)cn2C)cn1C`: the ΔTm in the data set on Nucleic Acid [10] amounted to 0 °C; with Nucleic Acid [8] it was 0 °C; in the data set on Nucleic Acid [9], 9 °C. For the same compound, the result in the data set on Nucleic Acid [11], in the data set with Nucleic Acid [13], in the data set with Nucleic Acid [16] and in the data set on Nucleic Acid [18] was Active. In addition, the outcome with Nucleic Acid [12], in the data set with Nucleic Acid [15], in the data set with Nucleic Acid [19] and with Nucleic Acid [23] was inactive. Besides, the K in the data set on Nucleic Acid [3] was determined as 6.1 ×10⁴ /M; in the data set with Nucleic Acid [17] it was 2.8 ×10⁵ /M; in the data set with Nucleic Acid [20] it was 3.7 ×10⁸ /M; with Nucleic Acid [21] it was 2.3 ×10⁵ /M. Besides, the Kb with Nucleic Acid [14] was 2.5 ×10⁵ /M; in the data set with Nucleic Acid [22], 4.8 ×10⁶ /M.
Take `CN(C)CCNC(=O)c1nc(NC(=O)c2cc(NC(=O)c3nc(NC(=O)c4ccccc4)cn3C)cn2CCCN)cn1C`: the result in the data set on Nucleic Acid [24], with Nucleic Acid [11], in the data set with Nucleic Acid [13], in the data set with Nucleic Acid [16], in the data set with Nucleic Acid [6] and in the data set with Nucleic Acid [25] was Active. For the same compound, the ΔTm was 0 °C in the data set on Nucleic Acid [10], 7.6 °C in the data set on Nucleic Acid [8] and > 25 °C in the data set with Nucleic Acid [9]. Besides, the K stood at 8.7 ×10⁵ /M in the data set on Nucleic Acid [3], 1.2 ×10⁷ /M in the data set with Nucleic Acid [17], 2.7 ×10⁸ /M in the data set with Nucleic Acid [20] and 2.9 ×10⁵ /M in the data set with Nucleic Acid [21]. In addition, the Kb in the data set on Nucleic Acid [14] was 2.1 ×10⁶ /M; with Nucleic Acid [22] it was 1.5 ×10⁷ /M. Also, the result in the data set on Nucleic Acid [19] was inactive.
As for `CN(C)CCNC(=O)c1nc(NC(=O)c2cc(NC(=O)c3nc(NC=O)cn3C)cn2CCCN)cn1C.Cl`, in data set [26], the solubility entry is “soluble”.

(Values after ChEMBL document CHEMBL1938283, “Novel diamino imidazole and pyrrole-containing polyamides: Synthesis and DNA binding studies of mono- and diamino-phenyl-ImPy*Im polyamides designed to target 5'-ACGCGT-3'” (Bioorg Med Chem, 2012).)
